Experimental data as given in ChEMBL document CHEMBL4118059, “Hirsutane-Type Sesquiterpenes with Inhibitory Activity of Microglial Nitric Oxide Production from the Red Alga-Derived Fungus Chondrostereum sp. NTOU4196” (J Nat Prod, 2017).
pIC50: −log10 of the molar value.

Columns and labels:
[1] = system: BV-2; experiment: Antineuroinflammatory activity in mouse BV2 cells assessed as inhibition of LPS-induced nitric oxide production pretreated for 15 mins followed by LPS-stimulation measured after 24 hrs by colorimetric method; format: functional, cell-based
[2] = Cytotoxicity against LPS-induced mouse BV2 cells assessed as cell viability at 20 uM pretreated for 15 mins followed by LPS-stimulation measured after 24 hrs by MTT assay relative to control; format: cell-based, BV-2; conditions: LPS-stimulated BV2 cells, read-out: Activity
Summary of the method: (§1)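 BV-2 cells, LPS-activated, exposed to compounds at 2–20 μM. Viability was measured by MTT assay and expressed as mean ± SD of three independent experiments.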

[3] = system: BV-2; experiment: Antineuroinflammatory activity in mouse BV2 cells assessed as inhibition of LPS-induced nitric oxide production by measuring nitrite levels at 20 uM pretreated for 15 mins followed by LPS-stimulation measured after 24 hrs by colorimetric method (reference value: 15 +/- 1 uM); format: functional
[4] = Cytotoxicity against LPS-induced mouse BV2 cells assessed as cell viability at 2 uM pretreated for 15 mins followed by LPS-stimulation measured after 24 hrs by MTT assay relative to control; format: cell-based, BV-2; conditions: LPS-stimulated BV2 cells, read-out: Activity; summary of the method: as §1
[5] = Cytotoxicity against LPS-induced mouse BV2 cells assessed as cell viability at 5 uM pretreated for 15 mins followed by LPS-stimulation measured after 24 hrs by MTT assay relative to control; format: cell-based, BV-2; conditions: LPS-stimulated BV2 cells, read-out: Activity; summary of the method: as §1
[6] = Cytotoxicity against LPS-induced mouse BV2 cells assessed as cell viability at 10 uM pretreated for 15 mins followed by LPS-stimulation measured after 24 hrs by MTT assay relative to control; format: cell-based, BV-2; conditions: LPS-stimulated BV2 cells, read-out: Activity; summary of the method: as §1
[7] = system: BV-2; experiment: Antineuroinflammatory activity in mouse BV2 cells assessed as inhibition of LPS-induced nitric oxide production at 5 uM pretreated for 15 mins followed by LPS-stimulation measured after 24 hrs by colorimetric method relative to control; format: functional
[8] = system: BV-2; experiment: Antineuroinflammatory activity in mouse BV2 cells assessed as inhibition of LPS-induced nitric oxide production at 20 uM pretreated for 15 mins followed by LPS-stimulation measured after 24 hrs by colorimetric method relative to control; format: functional

Compound | viability at 24 h, 20 µM [2] [%] | Activity [3] [µM] | viability at 24 h, 10 µM [6] [%] | further results
COc1cc(/C=C/C(=O)CC(=O)/C=C/c2ccc(O)c(OC)c2)ccc1O [CURCUMIN] | – | – | – | pIC50 [1]: 5.22
C[C@@H]1[C@@H](O)C[C@]2(O)[C@H](O)[C@H]3CC(C)(C)C[C@H]3[C@]12C | 83 | 12 | – | –
C[C@H]1[C@@H](O)C[C@]2(O)C[C@@]3(O)CC(C)(C)C[C@H]3[C@]12C | – | 13 | – | –
C[C@@H]1[C@@H](O)C[C@]2(O)CC3=C(CC(C)(C)C3=O)[C@]12C | 97 | 11.6 | – | –
C=C1C(=O)C[C@]2(O)[C@H](O)C3=C(CC(C)(C)C3=O)[C@]12C | 69 | 10 | 89 | viability at 24 h, 2 µM [4]: 95%; viability at 24 h, 5 µM [5]: 95%
C[C@@H]1[C@@H](O)C[C@]2(O)C=C3C(=CC(C)(C)[C@@H]3O)[C@]12C | 93 | 11 | – | –
C[C@H]1C(=O)C=C2C=C3[C@@H](O)C(C)(C)C[C@@]3(O)[C@@]21C | 71 | 12 | – | –
C=C1C(=O)C=C2C=C3[C@@H](O)C(C)(C)C[C@@]3(O)[C@]12C | 39 | 8 | 77 | viability at 24 h, 2 µM [4]: 94%; viability at 24 h, 5 µM [5]: 87%; inhibition at 5 µM [7]: 53%; inhibition [1]: Dose-dependent effect
C=C1C(=O)C[C@@]2(OC)C[C@]3(O)CC(C)(C)C[C@@H]3[C@]12C | 11 | 4 | 11 | viability at 24 h, 2 µM [4]: 47%; viability at 24 h, 5 µM [5]: 30%
C[C@@H]1[C@@H](O)C[C@]2(O)[C@H](O)C3=CC(C)(C)C[C@H]3[C@]12C | 87 | 14 | – | –
C[C@H]1[C@H](O)C[C@@]2(O)C[C@]3(O)CC(C)(C)C[C@@H]3[C@@]12C | – | 13 | – | –
C[C@@H]1C(=O)C[C@]2(O)C[C@@]3(O)CC(C)(C)C[C@H]3[C@]12C | 83 | 12 | – | –
C[C@H]1C(=O)C[C@]2(O)C[C@@]3(O)CC(C)(C)C[C@H]3[C@]12C | – | 11 | – | –
C[C@H]1C(=O)C=C2C=C3C(=O)C(C)(C)C[C@@]3(O)[C@@]21C | 11 | 4 | 23 | –
C=C1[C@H](O)C[C@]2(O)C[C@]3(O)CC(C)(C)C[C@]3(O)[C@]12C | 67 | 8 | 73 | viability at 24 h, 2 µM [4]: 93%; inhibition at 20 µM [8]: 47%; viability at 24 h, 5 µM [5]: 82%; inhibition [1]: Dose-dependent effect
C=C1C(=O)C=C2C[C@@]3(O)CC(C)(C)C[C@H]3[C@]12C | 12 | 4 | 22 | –
